# Results from different studies.
# Each line is one published result; the experiments were not run side by side.
# Target: Serine/threonine-protein kinase PLK4 (PLK4, Homo sapiens, UniProt O00444)
# Sequence (O00444 1-970, as in one of the studies): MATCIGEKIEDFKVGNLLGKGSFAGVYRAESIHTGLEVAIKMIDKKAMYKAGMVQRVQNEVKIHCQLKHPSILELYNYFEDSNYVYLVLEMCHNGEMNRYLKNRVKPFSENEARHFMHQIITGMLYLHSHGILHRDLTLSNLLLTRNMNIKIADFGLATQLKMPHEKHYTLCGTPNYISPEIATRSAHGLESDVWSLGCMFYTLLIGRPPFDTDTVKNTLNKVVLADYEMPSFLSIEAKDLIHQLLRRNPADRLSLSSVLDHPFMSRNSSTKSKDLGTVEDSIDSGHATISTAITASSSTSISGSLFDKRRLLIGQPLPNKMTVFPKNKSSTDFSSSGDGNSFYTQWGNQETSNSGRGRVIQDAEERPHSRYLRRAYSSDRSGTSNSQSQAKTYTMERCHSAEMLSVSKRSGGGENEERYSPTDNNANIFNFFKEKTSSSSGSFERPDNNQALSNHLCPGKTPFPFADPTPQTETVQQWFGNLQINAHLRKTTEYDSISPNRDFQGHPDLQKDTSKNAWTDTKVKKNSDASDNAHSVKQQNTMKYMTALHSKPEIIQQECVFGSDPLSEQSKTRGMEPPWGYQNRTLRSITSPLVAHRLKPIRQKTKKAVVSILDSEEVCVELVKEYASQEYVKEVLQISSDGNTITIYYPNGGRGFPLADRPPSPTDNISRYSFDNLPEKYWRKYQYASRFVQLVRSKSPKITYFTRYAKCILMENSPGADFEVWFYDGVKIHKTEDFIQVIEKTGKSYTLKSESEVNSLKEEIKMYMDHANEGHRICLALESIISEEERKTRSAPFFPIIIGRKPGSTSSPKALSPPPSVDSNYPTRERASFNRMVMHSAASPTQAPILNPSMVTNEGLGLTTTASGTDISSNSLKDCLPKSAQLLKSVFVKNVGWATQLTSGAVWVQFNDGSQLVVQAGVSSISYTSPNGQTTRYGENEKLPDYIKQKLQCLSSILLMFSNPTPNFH
SMILES,test,conditions,measurement,result
Nc1ncnc2occ(-c3ccc(NC(=O)Nc4cc(C(F)(F)F)ccc4F)cc3)c12,"cell-free assay, inhibitor",20 µM,remaining signal,0.55%
Cc1ccc(C(=O)NCc2ccsc2)cc1C#Cc1cn(C(C)C)c2ncnc(N)c12,"enzyme activity, inhibitor",1 µM,activity vs control,75%
O=C(Nc1cnn(-c2csc(C(=O)NC3COC3)c2)c1)Nc1ccccc1Cl,"enzyme activity, inhibitor",5 µM,remaining activity,88.2%
COc1cc(Cl)c(C(=O)N[C@@H](CN[C@H]2CC[C@@H](N)CC2)Cc2ccc(C#N)cc2)cc1-c1ccc(CN[C@H](C)c2ccc(C)cc2)o1,"enzyme activity, inhibitor",1 µM,remaining activity,83%
CN1CC(Oc2cnc(C#N)cc2-c2ccn3nc(NC(=O)C4CC4)cc3c2)C1,"enzyme activity, inhibitor",1 µM,inhibition,-5%
CC(C)(C)c1nc(-c2cccc(NS(=O)(=O)c3c(F)cccc3F)c2F)c(-c2ccnc(N)n2)s1,"enzyme activity, inhibitor, radiometric",1 µM,remaining activity,6%
O=C(Nc1cccnn1)N1CC(C/C=C/c2cncc(Oc3ccc(C(F)(F)F)cn3)n2)C1,"cell-free assay, competition with immobilised ligand",1 µM,remaining binding,98%
COc1cc2nccc(Oc3ccc(NC(=O)Nc4ccc(F)cc4F)c(F)c3)c2cc1OC,"thermal stability, DSF",10 µM,ΔTm,5 to 10 °C
CC(C)(O)[C@H]1CC[C@H](Nc2ccc3ncc(-c4cccc(C(F)(F)F)c4)n3n2)CC1,"enzyme activity, inhibitor",1 µM,remaining activity,101%
Cc1ccc(C(=O)Nc2ccc(CN3CCN(C)CC3)c(C(F)(F)F)c2)cc1C#Cc1cnc2cccnn12,"enzyme activity, inhibitor",23.5 nM,remaining activity,84%
CC(C)(C)c1nc2c(s1)c1nc(N)ncc1c1ccc(NS(=O)(=O)c3c(F)cccc3F)c(F)c12,"enzyme activity, inhibitor, radiometric",1 µM,remaining activity,44%
Cc1sc(C(=O)NC2COC2)cc1-n1cc(NC(=O)Nc2c(F)cccc2Cl)cn1,"enzyme activity, inhibitor",10 µM,remaining activity,100%
CN(C)c1ncnc(-c2ccc3nc(Nc4cc(CN5CCN(C(=O)CC(F)(F)F)CC5)ccn4)[nH]c3c2)c1Cl,"cell-free assay, competition with immobilised ligand",1 µM,remaining binding,76%
